The values that follow come from ChEMBL document CHEMBL4145691, “Metalloporphyrin-Catalyzed Oxidation of Sunitinib and Pazopanib, Two Anticancer Tyrosine Kinase Inhibitors: Evidence for New Potentially Toxic Metabolites” (J Med Chem, 2018).

The nature of series [1]: Drug level using sunitinib assessed as compound formation in presence of KHSO5 and Mn(III)TDCPP/Cl by NMR and mass spectrometry. The series is classed as physicochemical. In outline:
(§1)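 Biomimetic oxidation catalysed by Mn(III)-porphyrin with water-soluble oxygen donor (KHSO5 or MMPP), run in biphasic water/organic medium with a quaternary ammonium salt as phase-transfer catalyst. Products identified by NMR and mass spectrometry.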

Series [2] can be described thus: Drug level using pazopanib assessed as compound formation in presence of MMPP and Mn(III)TDCPP/Cl by NMR and mass spectrometry. It is filed as physicochemical. Summed up:
as §1

The nature of series [3]: Retention time of the compound in human liver microsomes by UHPLC-MS analysis. It is filed as ADME, microsome. In outline: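 Human liver microsomes (final 0.5 mg/mL protein) with NADPH regenerating system in 0.1 M phosphate pH 7.4, pre-incubated 5 min at 37 °C. Stopped with acetonitrile, centrifuged, filtered, supernatant analysed by UHPLC-MS (ESI+, full scan/MRM). No-NADPH negative control.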
In general terms: Microsomes from liver hold many membrane-bound enzymes, among them those of drug oxidation.

The nature of series [4]: Retention time of the compound in presence of KHSO5 and Mn(III)TDCPP/Cl by UHPLC-MS analysis. It is filed as physicochemical. In outline: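 Sunitinib oxidation mixture run by UHPLC-MS at 0.4 mL/min and 30 °C. Eluents: 5 mM ammonium formate pH 3.2, and 0.1% formic acid in acetonitrile. Gradient 5→35% B by 3.5 min, held to 5.5 min, then 95% by 6.5 min. ESI+, full scan m/z 200–500 plus MRM.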

A short description of series [5]: Retention time of the compound in presence of MMPP and Mn(III)TDCPP/Cl by UHPLC-MS analysis. It is filed as physicochemical. In outline:
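Pazopanib oxidation mixture run by UHPLC-MS at 0.4 mL/min and 30 °C. Eluents: 5 mM ammonium formate pH 3.2, and 0.1% formic acid in acetonitrile. ESI+, full scan m/z 200–520 plus MRM.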

`CC[N+]([O-])(CC)CCNC(=O)c1c(C)[nH]c(/C=C2\C(=O)Nc3ccc(F)cc32)c1C`: in series [1], the Product formation entry is on record as “Active”.

Turning to `CC(=O)OCc1c2ccc(N(C)c3ccnc(Nc4ccc(C)c(S(N)(=O)=O)c4)n3)cc2nn1C`, the Product formation result in series [2] was “Active”.

Regarding `CCN(CC)CCNC(=O)c1c(C=O)[nH]c(/C=C2\C(=O)Nc3ccc(F)cc32)c1C`, the Retention_time in series [3] and in series [4] was 4.36 min in each case. In addition, the Product formation result in series [1] was “Active”.

Consider `Cc1ccc(Nc2ncc(Cl)c(N(C)c3ccc4c(CO)n(C)nc4c3)n2)cc1S(N)(=O)=O`, for which the Product formation result in series [2] was “Active”. The Retention_time in series [5] was determined as 3.32 min.

For `CCN(CC)CCNC(=O)c1c(/C=N/OC)[nH]c(/C=C2\C(=O)Nc3ccc(F)cc32)c1C`, the Retention_time was 4.74 min in series [3] and 4.77 min in series [4].

Consider `Cc1ccc(Nc2nccc(N(C)c3ccc4c(CO)n(C)nc4c3)n2)cc1S(N)(=O)=O`, for which the Product formation result in series [2] is “Active”. Further, the Retention_time in series [5] was 2.56 min.

For `CCN(CC)CCNC(=O)c1c(COC)[nH]c(/C=C2\C(=O)Nc3ccc(F)cc32)c1C`, in series [1], the Product formation result is “Active”. For the same molecule, the Retention time in series [4] is 4.56 min.

As to `CO/N=C/c1c2ccc(N(C)c3ccnc(Nc4ccc(C)c(S(N)(=O)=O)c4)n3)cc2nn1C`, the Product formation entry in series [2] is recorded as “Active”. The Retention time in series [5] was in the range of 2.96 to 3.11 min.

On to `Cc1ccc(Nc2nccc(N(C)c3ccc4c(C=O)n(C)nc4c3)n2)cc1S(N)(=O)=O`, for which the Retention_time was 2.84 min in series [3] and 2.82 min in series [5]. Further, in series [2], the Product formation result is reported as “Active”.

Regarding `Cc1ccc(Nc2ncc(Cl)c(N(C)c3ccc4c(C=O)n(C)nc4c3)n2)cc1S(N)(=O)=O`, the Product formation entry in series [2] was “Active”. The Retention_time in series [5] is listed as 3.63 min.

`Cc1ccc(Nc2ncc(Cl)c(N(C)c3ccc4c(C)n(C)nc4c3)n2)cc1S(N)(=O)=O`: the values for the Retention_time in series [3] and in series [5] were 3.54 min and 3.55 min, respectively. Moreover, the Product formation result in series [2] is recorded as “Active”.

As for `CCN(CC)CCNC(=O)c1c(CO)[nH]c(/C=C2\C(=O)Nc3ccc(F)cc32)c1C`, the Retention_time in series [3] and in series [4] was 4.36 min each time. Further, in series [1], the Product formation result is given as “Active”.
